# Rows were chosen to be rich in hits. Some 4.1% of all compounds tested hit in one or more screens of this group.
# KCNK3 block: human KCNK3 channel inhibitors, primary screen, CHO cells, FluxOR thallium flux, B-score; Potassium channel subfamily K member 3 (Homo sapiens), O14649; FluxOR fluorescence; stronger effect = lower value; B-score at 10 µM; 0.84% of 340,000 active; AID 602410, 2012;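 active = B-score under library mean minus 4 SD, starting fluorescence ratio at most library mean plus 5 SD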;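 also: more negative B-score means stronger inhibition of thallium flux through KCNK3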
# hERG protect: hERG rescue from dofetilide block, primary screen, cell-based, CHO-hERG, FluxOR thallium flux, dofetilide IC70. Voltage-gated inwardly rectifying potassium channel KCNH2 (Homo sapiens), Q12809. dofetilide IC70 present. activation (rescue from dofetilide block), less the hit threshold, % at 10 µM. 0.51% of 310,000 active;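 active = activation above the mean of controls blocked by dofetilide plus 5 SD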;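 also: thallium influx through hERG after potassium depolarization seen as dye fluorescence rise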
# KCNQ1 act: potentiators or activators of KCNQ1 channel, primary screen, cell-based, thallium flux, high-throughput; Potassium voltage-gated channel subfamily KQT member 1 (Homo sapiens), P51787; CHO-K1 KCNQ1, thallium flux FluxOR fluorescence; stronger effect = higher value; 0.35% of 310,000 active; B-score at 10 µM;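 active = fluorescence ratio B-score, a plate-corrected score, at least three library SD, with initial intensity B-score within 5 SD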
# Target sequence (P51787 whole entry, looked up): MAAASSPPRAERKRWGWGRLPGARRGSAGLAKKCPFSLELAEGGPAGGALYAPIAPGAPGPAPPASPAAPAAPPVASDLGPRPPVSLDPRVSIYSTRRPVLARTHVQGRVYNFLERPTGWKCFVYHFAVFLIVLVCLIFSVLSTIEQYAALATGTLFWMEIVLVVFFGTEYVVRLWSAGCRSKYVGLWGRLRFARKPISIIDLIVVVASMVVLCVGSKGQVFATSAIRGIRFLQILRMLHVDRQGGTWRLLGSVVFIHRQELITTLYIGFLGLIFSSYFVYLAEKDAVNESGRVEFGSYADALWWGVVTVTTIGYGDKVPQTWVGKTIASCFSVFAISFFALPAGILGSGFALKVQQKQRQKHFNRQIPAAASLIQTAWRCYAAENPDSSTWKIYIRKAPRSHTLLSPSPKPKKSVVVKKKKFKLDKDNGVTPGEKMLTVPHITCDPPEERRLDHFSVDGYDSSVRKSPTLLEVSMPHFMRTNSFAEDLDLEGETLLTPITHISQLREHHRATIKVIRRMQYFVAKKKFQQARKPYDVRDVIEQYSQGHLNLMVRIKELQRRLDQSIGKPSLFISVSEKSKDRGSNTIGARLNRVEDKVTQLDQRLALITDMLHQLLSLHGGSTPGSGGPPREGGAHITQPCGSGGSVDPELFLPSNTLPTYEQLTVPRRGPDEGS
#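 Assay system: CHO-K1 cells stably expressing KCNQ1. Medium: assay buffer for compound exposure, DMSO matched across wells. Timing: 37 °C overnight plating, 90-min dark dye load, 20-min compound pretreatment. Signal: kinetic FluxOR fluorescence, 10 s baseline plus 110 s post-stimulus.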
# KCNK9 block: KCNK9 potassium channel inhibitors, primary screen, HEK293 cells, thallium flux; Potassium channel subfamily K member 9 (Homo sapiens), Q9NPC2; FluxOR thallium flux fluorescence; stronger effect = lower value; B-score at 10 µM; 1.2% of 310,000 active;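 active = ratio B-score over 3 SD below the library mean, with starting fluorescence within 5 SD of its mean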;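 also: negative B-score means less thallium flux so channel inhibition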
# KCNQ1 block: inhibitors of human KCNQ1 channel, primary screen, cell-based, thallium flux, high-throughput; B-score at 10 µM; CHO-K1 KCNQ1, FluxOR thallium flux fluorescence; stronger effect = higher value; AID 2642, 2010; 1.3% of 310,000 active;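 active = compounds whose thallium flux B-score, printed positive for inhibition, exceeds three library SD while starting fluorescence stays within three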;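 also: channel opened by potassium depolarization with thallium stimulus after 20 min compound exposure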
# KCC2 mod: KCC2 cotransporter modulators, thallium flux, primary screen, cell-based, HEK293 KCC2, FluoZin-2 fluorescence, MLSMR | AID 1456, 2008 | 2.2% of 190,000 active | Solute carrier family 12 member 5 (Homo sapiens), Q9H2X9 | B-score of Tl+ flux slope (higher = more flux/activation; lower = inhibition) at 10 µM | KCC2 cells, thallium flux FluoZin-2 fluorescence;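 active = thallium flux slope and its plate-corrected score both differing from the plate sample mean at a set confidence after two filtering rounds, in either direction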;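 also: slope of fluorescence scaled to starting intensity during 10 to 20 s after thallium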
# KCNK9 inh conf: KCNK9 potassium channel inhibitors, confirmation, HEK293 cells, thallium flux, duplicate; 43% of 4,900 active; inhibition, % at 10 µM; AID 492992, 2010; FluxOR thallium flux fluorescence; shares compounds with KCNK9 block;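 active = thallium signal inhibited by more than 5 SD of the compound-free buffer control wells, on both duplicate plates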;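 also: 0% = assay buffer control wells without compound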
# Kir2-1 spec: mouse Kir2.1 channel inhibition, confirmation, selectivity assay for KCNK9 modulator project, cell-based, HEK293, thallium flux; shares compounds with KCNK9 block; Kir2.1 cells, FluxOR thallium flux fluorescence; inhibition, % at 10 µM; 4% of 4,900 active; AID 492993, 2010;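 active = thallium signal drop more than 5 SD beyond the mean of the no-compound control wells, seen in both duplicate plates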;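 also: signal is fluorescence rise after thallium addition divided by baseline fluorescence; plate controls were assay buffer only for no effect and full block by chlorpromazine control for full effect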
# KCNK9 uninduced: thallium flux in non-induced HEK293 cells, confirmation, counter-screen for KCNK9 inhibitor project, cell-based, second counter screen, non-induced KCNK9-HEK293; inhibition, % at 10 µM; 40% of 4,900 active; shares compounds with KCNK9 block; FluxOR thallium flux;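 active = thallium signal drop beyond 5 SD of the untreated control mean, on both duplicate plates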;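 also: plate controls were buffer only IC0 wells for no effect and SID17386958 at its maximal inhibitory level for full effect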
# An asterisk follows results filed as active; i = inactive; x = no result given.
SMILES,KCNK3 block,hERG protect,KCNQ1 act,KCNK9 block,KCNQ1 block,KCC2 mod,KCNK9 inh conf,Kir2-1 spec,KCNK9 uninduced
CCOC(=O)Cn1c(=O)cc(C)c2cccc(C)c21,i,-15,i,i,i,0.049,i,i,i
Cc1ccccc1-n1c(-c2ccc(=O)[nH]n2)n[nH]c1=S,i,-5,i,i,i,0.12,x,x,x
CCOC(=O)N/N=C\c1ccc(-c2cc(Cl)ccc2Cl)o1,i,-1,i,-8.6*,i,2,45%*,i,i
O=C(Nc1cc(S(=O)(=O)N2CCOCC2)ccc1Cl)C(=O)c1c(-c2ccccc2)cc2ccccn12,i,-5,i,-8.2*,i,-2,i,i,i
Nc1nc(CN2CCN(c3ccccc3)CC2)nc(N2CCCc3ccccc32)n1,i,-8,i,i,i,-0.8,x,x,x
Oc1ccccc1N1CCN(c2nc(-c3cccs3)nc3ccccc23)CC1,i,-14,i,-13*,i,-0.45,40%*,i,28%*
Cc1ccc(C(C)C)c(OCC(=O)NS(=O)(=O)c2ccc(Cl)cc2)c1,i,-8,i,i,i,x,x,x,x
CSCc1cc(N2CCOCC2)nc(SCc2ccc(Cl)c(Cl)c2)n1,i,-3,i,-9.2*,i,-0.0014,31%*,i,38%*
COc1ccc(CC2(C)OC(c3ccccc3)=NN2C(C)=O)cc1 (stereo not drawn),i,-11,i,i,i,-1.1,i,i,i
O=C(N/N=C/c1cccs1)c1cccc(NC(=O)c2ccccc2Cl)c1,i,-19,i,-9.4*,i,-0.046,i,i,i
O=C(Nc1ccc(-n2cccn2)cc1)C1CCCCN1Cc1cccc2c1OCO2 (stereo not drawn),i,-7,i,i,i,x,x,x,x
CCC(CC)C(=O)Oc1c(Sc2ccccc2[N+](=O)[O-])c(C)nn1C(C)(C)C,i,-12,i,-12*,i,0.094,52%*,i,33%*
CN1CCN(C(=O)C2CCC(=O)N(Cc3cccc(C(F)(F)F)c3)C2)CC1 (stereo not drawn),i,-2,i,i,i,x,x,x,x
CC1=NN(c2ccccc2)C(=O)/C1=C/c1ccc(-c2ccc(C)c(C(=O)O)c2)o1,i,16*,i,i,i,x,i,i,i
O=C(NC(=S)Nc1ccc(O)cc1)c1ccccc1Cl,i,-8,i,i,i,0.71,x,x,x
O=C1NC(=O)C(Cc2c[nH]c3ccccc23)N1 (stereo not drawn),i,-7,i,i,i,x,x,x,x
CCN(CC)S(=O)(=O)c1ccc(N2CCCC2)c(NC(=O)Cc2c(F)cccc2Cl)c1,i,-7,i,i,i,x,x,x,x
COc1cccc(C(=O)C2CCCN(C(=O)CCc3scnc3C)C2)c1 (stereo not drawn),i,-8,i,i,i,-0.42,x,x,x
Fc1ccc(CSc2nncn2NCc2ccccc2)cc1,i,-5,i,i,i,-1.7,x,x,x
Cn1c(SCC(=O)Nc2cccnc2Cl)nnc1-c1ccco1,i,x,x,x,x,x,x,x,x
C=CC[C@@H](CC(=O)N[C@H](CO)Cc1ccccc1)C(=O)N[C@H](COC(=O)[C@@H](CC=C)Cc1ccc(F)cc1)Cc1ccccc1,i,x,x,x,x,x,x,x,x
CCOc1ccc(NC(=O)c2ccco2)cc1,i,2,i,i,i,1.6,x,x,x
COC(=O)c1cc2ccsc2n1Cc1nc(-c2ccc(OC)cc2)oc1C,i,-6,i,-8.4*,i,-0.21,40%*,i,52%*
CCOc1ccc(NS(=O)(=O)c2ccc(C(=O)N3CCCC(C)C3)cc2)cc1 (stereo not drawn),i,-14,i,i,i,x,i,i,i
Cc1ccc(C)c(OCc2cc(C(=O)N3CC[C@@H]4CCCC[C@H]4C3)no2)c1,i,-13,i,i,i,x,i,i,24%*
SMILES,KCNK3 block,hERG protect,KCNQ1 act,KCNK9 block,KCNQ1 block,KCC2 mod,KCNK9 inh conf,Kir2-1 spec,KCNK9 uninduced
CN(C)C(=O)c1ccc(COc2ccccc2Br)o1,i,-6,i,i,i,-0.73,x,x,x
CC1CN(c2ccccc2)CCN1C(=O)c1cc(COc2c(F)cccc2F)on1 (stereo not drawn),i,-9,i,i,i,x,x,x,x
CCOC(=O)C1=C(C)NC(C)=C(C(=O)OCC)C1C(=O)OCC(=O)N1CCOCC1,i,x,x,x,x,x,x,x,x
COC1OC2COC(c3ccccc3)OC2C2OC12 (stereo not drawn),i,x,x,x,x,x,x,x,x
O=C1N/C(=N/S(=O)(=O)Cc2ccccc2)S/C1=C/c1ccc2c(c1)OCO2,i,-21,i,i,i,-1.3,i,i,i
Cc1csc(CNc2ncnc3ccc(-c4cccc(Cl)c4)cc23)c1,i,x,x,x,x,x,x,x,x
Cc1nc(SCC(=O)N2CCN(c3ccccc3)CC2)n[nH]1,i,-9,i,i,i,x,x,x,x
CCOc1cc(Br)cc(/C=N/NC(=O)c2cccnc2)c1O,i,-8,i,i,i,x,x,x,x
Cc1ccccc1-c1ocnc1C(=O)Nc1ccccc1NC(=O)c1ccccn1,i,-13,i,-8.7*,i,x,38%*,i,i
N#Cc1c(NC(=S)NC(=O)c2ccccc2)sc2c1CCCC2,i,-2,i,i,i,0.011,x,x,x

# Source: PubChem (several laboratories)
